Screening data from PubChem BioAssay.
Most compounds without a hit are left out; they make up all but 1.6% or so of the library.
Cardio protect: modulators protecting cardiomyocytes from myocardial damage | AID 588492 | H9c2 cardiomyocytes, H2O2 injury protection, ATPLite, 2 h | protection from H2O2 cell death, % at 20 µM | 360,000 tested, 0.63% active;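 active = compounds giving at least 50% protection of heart cells from peroxide-induced death in the single-dose screen, raw or plate-pattern-corrected value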
ASAP1 inh: ASAP1 ArfGAP inhibition | Q9ULH1 | ASAP1-stimulated ARF1 GTP hydrolysis, GDP FP detection | inhibition, % at 16.5 µM | 360,000 tested, 0.19% active | AID 624377; in the data active = inhibition above about 25%
ARFGAP1 inh: inhibitors of rat ARFGAP1 | AID 651572 | 360,000 tested, 0.26% active | Arfgap1-stimulated ARF1 GTP hydrolysis, GDP FP detection | inhibition, % at 16.5 µM;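 active = inhibition above a per-plate limit, mean inhibition of low control wells plus 3 SD, cut at about 25% in these data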
Target sequence (Q62848 1-136 limits assumed): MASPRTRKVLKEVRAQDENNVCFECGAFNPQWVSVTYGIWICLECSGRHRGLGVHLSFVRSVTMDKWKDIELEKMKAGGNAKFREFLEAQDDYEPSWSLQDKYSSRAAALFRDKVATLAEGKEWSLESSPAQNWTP
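Material: truncated rat Arfgap1 GAP domain; Incubation: compound-enzyme preincubation 20 min, reaction 120 min, detection 60 min, 25 °C; Read-out: percent inhibition of Arfgap1-stimulated GTP hydrolysis; Technique: FP, GDP Alexa 633 tracer displaced from anti-GDP antibody, 620/688 nm; Controls: No-Arfgap1 wells (100%) versus DMSO full-reaction wells (0%); Replication: single well per compound.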
Neddylation inh: blocks human cullin neddylation; P61081+Q13564; TR-FRET cullin neddylation, biochemical; inhibition, % at 25 µM; 360,000 tested, 0.58% active; in the data active = inhibition above about 36%
ARFGAP1 inh conf: rat ARFGAP1 inhibition, confirmed. shares compounds with ARFGAP1 inh. ARFGAP1-stimulated ARF1 GTP hydrolysis, GDP tracer FP. inhibition, % at 16.5 µM. 890 tested, 30% active. AID 651608;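 active = average inhibition over triplicates above the hit cutoff set in the earlier primary screen, cut at about 25% in these data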
Target sequence (Q62848 whole entry, looked up): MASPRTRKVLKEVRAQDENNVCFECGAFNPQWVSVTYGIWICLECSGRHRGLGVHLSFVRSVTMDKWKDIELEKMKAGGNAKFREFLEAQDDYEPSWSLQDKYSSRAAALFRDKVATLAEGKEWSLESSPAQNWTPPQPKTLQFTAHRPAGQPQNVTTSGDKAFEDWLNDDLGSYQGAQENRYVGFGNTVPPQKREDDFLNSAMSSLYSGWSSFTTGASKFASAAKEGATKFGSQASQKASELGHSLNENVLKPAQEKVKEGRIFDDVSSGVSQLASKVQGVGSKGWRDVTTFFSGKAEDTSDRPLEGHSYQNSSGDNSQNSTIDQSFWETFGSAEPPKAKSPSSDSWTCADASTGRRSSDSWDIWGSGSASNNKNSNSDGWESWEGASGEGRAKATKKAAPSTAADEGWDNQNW
Each line names hits and unclear results; the compound was inactive in the other large screens (follow-up assays come after a bar, where shown).

NS(=O)(=O)c1ccc(CNC(=S)NC2CCCC2)cc1	ARFGAP1 inh 29.2 | ARFGAP1 inh conf inactive
COc1ccccc1OCC(=O)NCC1CCCN(C(=O)c2ccccc2C(C)=O)C1 (stereo not drawn)	ARFGAP1 inh 28 | ARFGAP1 inh conf inactive
COC(=O)[C@]12CCCCC=C1N(Cc1ccc3c(c1)OCO3)C(=O)[C@H](CC(=O)N1CCN(C(=O)c3ccco3)CC1)C2	none (no result: Cardio protect)
O=C(NC(c1ccc(F)cc1)c1ccc2ccccc2n1)C1CCN(Cc2cccc(C(F)(F)F)c2)CC1 (stereo not drawn)	ARFGAP1 inh 28 | ARFGAP1 inh conf inactive
CC1(C)CC(NC(=O)c2ccc3c(c2)OCO3)CC(C)(C)N1	ARFGAP1 inh 26 | ARFGAP1 inh conf inactive
COc1ccc(OC)c(/C=C2\Oc3cc(OCC(=O)N4CCC(C(=O)O)CC4)ccc3C2=O)c1	ARFGAP1 inh 42.4 | ARFGAP1 inh conf 48.1
O=C(C[C@H]1CC[C@@H]2[C@H](COC[C@H](O)CN2Cc2cccc(F)c2)O1)NCc1cccc(F)c1	none (no result: Cardio protect)
CC(C)N(Cc1nc(-c2ccc(Cl)cc2)no1)Cc1nccn1C	ARFGAP1 inh 25 | ARFGAP1 inh conf inactive
O=c1c2ccccc2nc(/C=C/c2ccccc2)n1CCc1ccccc1	ARFGAP1 inh 51.7 | ARFGAP1 inh conf inactive
CC(C)CC(C(=O)NC1CCCC1)N(Cc1cccs1)C(=O)c1snc(C(N)=O)c1N (stereo not drawn)	none
Cc1cc(C(=O)O)n(C(C)(C)C)n1	ARFGAP1 inh 27 | ARFGAP1 inh conf inactive
CCOC(=O)c1sc(N/N=C/c2cccc(C)c2)nc1C	none
COc1ccc(-c2nc3cc(NC(=O)Cc4ccc(OC)c(OC)c4)ccc3o2)cc1	ARFGAP1 inh 25.1 (not shown: Neddylation inh) | ARFGAP1 inh conf inactive
O=C(Nc1ccc(OC(F)(F)F)cc1)C1CCCN(C(=O)c2ccc(Cl)cc2)C1 (stereo not drawn)	ARFGAP1 inh 24.9 | ARFGAP1 inh conf inactive
c1ccc(-c2nc3c4ccccc4ccn3c2Cc2ccsc2)cc1	none (no result: ASAP1 inh, ARFGAP1 inh)
CCCOc1ccc(OCCNC2CCCC2)cc1	ARFGAP1 inh 26 | ARFGAP1 inh conf inactive
CCCOc1ccc(C(=O)Nc2ccc(S(=O)(=O)N3C[C@@H]4C[C@@H](C3)c3cccc(=O)n3C4)cc2)cc1	ARFGAP1 inh 25 | ARFGAP1 inh conf inactive
COc1cc(/C=C2\SC(N)=NC2=O)ccc1OCC(=O)Nc1ccc(C)cc1	ARFGAP1 inh 45 | ARFGAP1 inh conf 72
OC(c1cccc(Cl)c1)c1nc(-c2csc3ccccc23)cs1 (stereo not drawn)	ARFGAP1 inh 25 | ARFGAP1 inh conf inactive
COc1ccc(-c2c(C(=O)c3ccccc3)[nH]c(N)c2C(=O)NCCc2c[nH]c3ccccc23)cc1	none (no result: Cardio protect, Neddylation inh)
O=C(Nc1ccc(Cl)cc1)OCc1cn(-c2ccc(Cl)cc2)nn1	ASAP1 inh 77.9, ARFGAP1 inh 68.1 | ARFGAP1 inh conf 52.6
O=C(Nc1ccc(Oc2cccc3ccccc23)cc1)c1ccco1	ARFGAP1 inh 27.9 | ARFGAP1 inh conf inactive
COC(=O)C1=C(C)N(CC(C)C)C(=S)NC1c1cccc(OC)c1 (stereo not drawn)	none (no result: Cardio protect, Neddylation inh)
CCCCNC(=O)C1(C)CCCCN1Cc1ccc(-c2ccccc2)cc1 (stereo not drawn)	none
CCN(CC)CCNC(=O)c1ccc(NCN2C(=O)NC(c3ccccc3)(c3ccccc3)C2=O)cc1	none (no result: Cardio protect, Neddylation inh)
Nc1ccc(S(=O)(=O)Nc2nccs2)cc1N=Nc1ccccc1[N+](=O)[O-]	none
COc1ccc(-c2c(C#N)c(N)nc3c2CCc2ccccc2-3)cc1OC	none (no result: Cardio protect, Neddylation inh)
O=C(Nc1cccc(Cl)c1)Nc1sccc1-c1nc2ccccc2s1	ARFGAP1 inh 27.3 (not shown: Neddylation inh) | ARFGAP1 inh conf inactive
O=C(NCCCO)C(=O)Nc1cc2c3c(c1)CCC(=O)N3CCC2	ARFGAP1 inh 26.6 | ARFGAP1 inh conf inactive
O=C(NCC1CCN(c2ccc(S(=O)(=O)N3CCOCC3)cc2)CC1)c1ccc(Cl)cc1	ARFGAP1 inh 26.0 | ARFGAP1 inh conf inactive
Cc1nc2c(OCCOc3ccc(F)cc3)cccn2c1N(C)C(=O)CCC1CCCC1	none
CC(=O)Nc1ccc(-c2csc(NC(=O)Cc3cccc(F)c3)n2)cc1	ARFGAP1 inh 31.2 | ARFGAP1 inh conf inactive
COc1ccc(Cl)cc1C(Nc1cccnc1)c1ccc2cccnc2c1O (stereo not drawn)	none
CCOC(=O)CN1CCCc2nc(-c3ccc(OC)cc3)ccc21	none (no result: Cardio protect, Neddylation inh)
COc1ccccc1C(=O)N1CCN(C(=O)[C@H](CCc2ccccc2)NC(=O)[C@H]2O[C@@H](n3cnc4c(N)ncnc43)[C@H](O)[C@@H]2O)CC1	none (no result: Cardio protect, Neddylation inh)
COc1cc2c3nnc(-c4ccccc4)c-3cn(Cc3ccc(F)cc3)c2cc1OC	none (not shown: Neddylation inh)
COC(=O)C[C@H]1CC[C@H](NS(=O)(=O)c2cn(C)cn2)[C@@H](CO)O1	none (no result: Cardio protect)
CC(C)OC(=O)/C(=C\c1cccnc1)NC(=O)c1ccccc1	none
O=C1c2c(-c3ccc(Br)cc3)noc2CCN1Cc1cn(C2CCCC2)nn1	none (no result: Cardio protect)
COc1ccc(/C=C/c2nc(S(=O)(=O)c3ccccc3)c(NCCCN(C)C)o2)cc1OC	none
CC1CCC(NC(=O)c2ccc3c(c2)OCO3)CC1 (stereo not drawn)	none
COC(=O)[C@]12C[C@H](CC(=O)NCCCN3CCCC3=O)C(=O)N(CCC3=CCCCC3)C1=C[C@H](COCc1ccccc1)O[C@@H]2C	none (no result: Cardio protect, Neddylation inh)
CC(C)=CCC/C(C)=C/Cc1c(O)ccc(C(=O)/C=C/c2ccc(O)cc2)c1O	ARFGAP1 inh 27.6 | ARFGAP1 inh conf 25.8
Nc1nc(/C=C/c2cccnc2)nc(-c2ccccc2O)n1	ARFGAP1 inh 36.6 | ARFGAP1 inh conf 25.3
COc1cccc(-c2cc(C(=O)Nc3cccnc3Cl)no2)c1	none (not shown: Neddylation inh)
O=[N+]([O-])c1cccc(-n2cc3ccc([N+](=O)[O-])cc3n2)c1	ARFGAP1 inh 40.1 | ARFGAP1 inh conf 44.8
Cc1c(Cl)sn(-c2ccc(Cl)cc2)c1=O	ARFGAP1 inh 29.9 | ARFGAP1 inh conf inactive
Cc1cc(C)n(C(C)CNS(=O)(=O)c2ccc(Cl)cc2)n1 (stereo not drawn)	ARFGAP1 inh 24.7 | ARFGAP1 inh conf inactive
CCc1cccc(C)c1NC(=O)CSc1nnc(CCCOc2ccc(Cl)cc2Cl)n1C	ARFGAP1 inh 24.8 | ARFGAP1 inh conf inactive
Cc1onc(-c2ccccc2Cl)c1C(=O)N1CCC(C(N)=O)CC1	ARFGAP1 inh 32 | ARFGAP1 inh conf inactive
COC(=O)C1=C(C)N(Cc2ccccc2)C(=S)NC1c1ccc(Br)cc1 (stereo not drawn)	none (no result: Cardio protect, Neddylation inh)
OC(c1ccccc1)(c1nc(-c2ccc(Cl)cc2)cs1)C(F)(F)F (stereo not drawn)	none
COc1cc2c(cc1OC)[C@](C)(c1ccccc1)C[C@@H]2NCC=C(C)C	none (no result: Cardio protect, Neddylation inh)
O=C(NNC(=O)c1ccc2ccccc2n1)c1ccc(O)cc1	none
